Experiment [1] can be described thus: reducers of endogenous Her2 protein level, primary screen, SKBR3 breast tumor cells, AlphaScreen, ATP viability (AID 461;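 active = Her2 level under about 52% in both replicate screens, with viability over 70% of control, limit read from the data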;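 as to Her2 level: lower value means less Her2 protein in the cells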;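 as to viability: percent of carrier control wells set as 100% viability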). Particulars: 18-24 h, measured here: SKBR3 viability, ATP luminescence, at 10 µM. For orientation: In Alpha technology, singlet oxygen from a donor bead excites a nearby acceptor bead.
In experiment [2] the target is Receptor tyrosine-protein kinase erbB-2 (Homo sapiens) (UniProt P04626). The description is as above. Particulars: 18-24 h, at 10 µM, stronger effect = lower value.
Experiment [3] in a line: SK-BR-3 cell growth inhibitors, pilot screen, 24 h, human (AID 572;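 active = viability at or below 10% of carrier control in both of two separate runs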;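 also: compound exposure lasted between 18 and 24 h rather than exactly 24 h; 100% = carrier-treated control wells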). Particulars: SK-BR-3 viability, CellTiter-Glo luminescence, at 10 µM, stronger effect = lower value. For orientation: In ATP-based viability assays light output follows the ATP content of the culture.
Experiment [4] in a line: HUVEC growth inhibition – cell-based, human, primary screen (AID 575;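 active = viability at or below 30% in both replicate assays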;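 also: 100% = median of untreated cell wells with 0.1% DMSO on each plate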). The following applies: HUVEC proliferation, CellTiter-Glo luminescence, 72 h; at 10 µM; stronger effect = lower value. An outline of the steps:
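system = HUVEC primary cells | amount = 1250 cells/well | buffer or medium = supplemented EBM, 2% fetal bovine serum | dosing = single-point 10 µM, DMSO 0.1% final | times = 72 h compound incubation | detection = CTG luminescence | read-out = % viability relative to median vehicle-well signal on each plate | control set = vehicle and MePR control wells | format = collagen-coated 384-well format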

Experiment [5] in a line: growth inhibitors of H69AR lung tumor, primary screen, human, duplicate replicates (AID 580;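 active = viability at or under a set limit in both replicates, limit being median viability minus 3 SD, cut at about 48% in these data, passing the limit was not always enough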;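 also: 100% = mean luminescence of untreated wells and 0% = no signal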). The following applies: H69AR lung tumor cells viability, ATP luminescence, 72 h; at 10 µM; stronger effect = lower value.
Experiment [6] in a line: reversal of MRP1-mediated doxorubicin resistance, pilot screen, H69AR cells, doxorubicin co-treatment (AID 601). Particulars: CellTiter-Glo, 72 h, at 10 µM; for differential viability (reversal): stronger effect = higher value.
Experiment [7] is described as follows: 384-well plate pilot, post-Golgi transport modulator project, inhibition of yeast transport mutant growth (AID 636; in the data active = inhibition above about 31%). The following applies: absorbance 615 nm, about 18 h, stronger effect = higher value.
The nature of experiment [8]: growth suppression of yeast trafficking mutant, preliminary HTS, modulators of trafficking downstream of Golgi apparatus project, 1536-format plate, OD 615 nm (AID 637; in the data active = inhibition above about 30%). The following applies: yeast transport mutant growth, absorbance 615 nm, 18 h; stronger effect = higher value.
The mark [9] stands for this setting: H69AR cells + 2 uM doxorubicin, measured here: viability with 2 uM doxorubicin, stronger effect = lower value.
Setting [10] is: H69AR cells, compound alone cytotoxicity.

The values below come from PubChem BioAssay.

SMILES strings stand for the structures. Calls of active or inactive are those of the source.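 The calls were made as follows, unless noted: active = viability loss from added drug above about 55%, and viability with drug at most 40%, in both replicates (limit read from the data, passing the limit was not always enough); inconclusive = both conditions met in only one replicate; inactive = neither replicate meets both conditions.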

Sequence of Receptor tyrosine-protein kinase erbB-2 (Homo sapiens) (P04626 whole entry, looked up): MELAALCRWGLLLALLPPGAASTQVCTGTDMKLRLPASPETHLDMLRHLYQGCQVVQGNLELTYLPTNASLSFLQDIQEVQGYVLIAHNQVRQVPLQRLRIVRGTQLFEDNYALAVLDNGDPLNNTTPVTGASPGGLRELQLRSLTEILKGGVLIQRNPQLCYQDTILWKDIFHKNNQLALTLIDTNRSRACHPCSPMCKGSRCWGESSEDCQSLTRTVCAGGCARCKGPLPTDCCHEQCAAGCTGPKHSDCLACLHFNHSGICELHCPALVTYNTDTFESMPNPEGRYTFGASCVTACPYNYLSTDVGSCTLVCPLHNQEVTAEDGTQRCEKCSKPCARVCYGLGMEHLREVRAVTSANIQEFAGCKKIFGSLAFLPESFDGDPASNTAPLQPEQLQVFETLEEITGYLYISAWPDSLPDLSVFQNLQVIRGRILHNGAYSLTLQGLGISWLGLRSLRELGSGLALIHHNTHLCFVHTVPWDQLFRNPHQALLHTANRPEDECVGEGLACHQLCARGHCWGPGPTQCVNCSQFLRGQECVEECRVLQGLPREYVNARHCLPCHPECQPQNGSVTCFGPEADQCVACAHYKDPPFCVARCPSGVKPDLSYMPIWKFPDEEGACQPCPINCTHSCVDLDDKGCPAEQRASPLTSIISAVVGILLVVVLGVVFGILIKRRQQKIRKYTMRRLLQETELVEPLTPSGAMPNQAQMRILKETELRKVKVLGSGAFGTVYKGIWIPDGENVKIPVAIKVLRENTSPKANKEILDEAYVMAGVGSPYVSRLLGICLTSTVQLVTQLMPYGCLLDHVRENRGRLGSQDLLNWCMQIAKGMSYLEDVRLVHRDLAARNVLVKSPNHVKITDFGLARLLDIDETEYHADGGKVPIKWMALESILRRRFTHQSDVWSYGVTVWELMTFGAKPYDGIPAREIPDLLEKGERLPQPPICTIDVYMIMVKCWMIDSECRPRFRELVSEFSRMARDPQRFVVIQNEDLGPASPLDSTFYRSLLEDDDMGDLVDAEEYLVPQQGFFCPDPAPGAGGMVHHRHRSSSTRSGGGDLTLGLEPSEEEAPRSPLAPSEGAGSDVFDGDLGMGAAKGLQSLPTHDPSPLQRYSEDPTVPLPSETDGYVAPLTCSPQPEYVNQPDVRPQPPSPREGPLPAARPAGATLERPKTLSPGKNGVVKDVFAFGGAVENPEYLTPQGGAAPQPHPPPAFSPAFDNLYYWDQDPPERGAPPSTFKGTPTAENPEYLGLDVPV

`COc1cc(NC(=O)C2CC(c3cccc(OC)c3OC)=NO2)cc(OC)c1OC` (stereo not given): the viability (usually a read-out of living cells in per cent, often relative to untreated cells) was 83% in experiment [1]; 83% (inactive) in experiment [3]; 54.9% (inactive) in experiment [4]; 27.3% (active) in experiment [5]; 69.1% in experiment [6] (setting [9]); 27.3% in experiment [6] (setting [10]). Moreover, in experiment [2], the Her2 level was 99% (inactive). For the same compound, the differential viability (reversal) in experiment [6] (H69AR cells + 2 uM doxorubicin) was -41.8% (inactive). Moreover, the figures for the inhibition in experiment [7] and in experiment [8] were 6.84% (inactive) and -4.18% (inactive), respectively.
As for `O=C(CCCCC(=O)NCc1cccs1)NCc1cccs1`, the viability was 95.5% in experiment [1]; 95.5% (inactive) in experiment [3]; 99.7% (inactive) in experiment [4]; 97.8% (inactive) in experiment [5]; 97% in experiment [6] (setting [9]); 97.8% in experiment [6] (setting [10]). Moreover, the Her2 level in experiment [2] was 106% (inactive). Besides, the differential viability (reversal) in experiment [6] (H69AR cells + 2 uM doxorubicin) is 0.77% (inactive). The inhibition (in general, the relative decrease from the control value, in per cent) in experiment [7] was 1.2% (inactive); in experiment [8], -7.42% (inactive).
As for `COc1ccc(OCCCC(=O)Nc2ccc3c(c2)OCCO3)cc1`, the viability in experiment [1] was 99.5%; in experiment [3], 99.5% (inactive); in experiment [4], 81.8% (inactive); in experiment [5], 82.7% (inactive); in experiment [6] (setting [9]), 86.3%; in experiment [6] (setting [10]) it was 82.7%. Also, the Her2 level in experiment [2] was 93.5% (inactive). In experiment [6] (H69AR cells + 2 uM doxorubicin), the differential viability (reversal) was -3.62% (inactive). The inhibition in experiment [7] was -6.76% (inactive); in experiment [8], -6.83% (inactive).
Regarding `O=C(CN1CCN(c2cccc(Cl)c2)CC1)N1CCCC1`, the viability was 105% in experiment [1]; 105% (inactive) in experiment [3]; 110% (inactive) in experiment [4]; 78.8% (inactive) in experiment [5]; 81.5% in experiment [6] (setting [9]); 78.8% in experiment [6] (setting [10]). Also, in experiment [2], the Her2 level is 102% (inactive). Further, the differential viability (reversal) in experiment [6] (H69AR cells + 2 uM doxorubicin) was -2.74% (inactive). Besides, the inhibition in experiment [7] is -6.75% (inactive); in experiment [8], -7.46% (inactive).
For `CC1(C)NC(=O)N(CC(O)CN(Cc2ccccc2)Cc2ccccc2)C1=O` (stereo not given), the viability in experiment [1] is 78%; in experiment [3] it was 78% (inactive); in experiment [4] it was 108% (inactive); in experiment [5], 92.6% (inactive); in experiment [6] (setting [9]), 78.9%; in experiment [6] (setting [10]), 92.6%. Also, the Her2 level in experiment [2] is 78.5% (inactive). Moreover, the differential viability (reversal) in experiment [6] (H69AR cells + 2 uM doxorubicin) is 13.7% (inactive). The figures for the inhibition in experiment [7] and in experiment [8] were -4.59% (inactive) and -10.2% (inactive), respectively.
On to `CCOCCCNC(=O)CC1Oc2ccc(C)cc2NC1=O` (stereo not given), for which the viability is 109% in experiment [1]; 109% (inactive) in experiment [3]; 86.8% (inactive) in experiment [4]; 94.7% (inactive) in experiment [5]; 97.7% in experiment [6] (setting [9]); 94.7% in experiment [6] (setting [10]). Further, the Her2 level in experiment [2] was 100% (inactive). The differential viability (reversal) in experiment [6] (H69AR cells + 2 uM doxorubicin) was -3.06% (inactive). The inhibition is -1.6% (inactive) in experiment [7] and 5.08% (inactive) in experiment [8].
Consider `COc1ccc(C2C(C(=O)NCCN3CCOCC3)c3ccccc3C(=O)N2C2CCCCC2)cc1` (stereo not given), for which the viability in experiment [1] was 88.5%; in experiment [3], 88.5% (inactive); in experiment [4], 64.3% (inactive); in experiment [5], 81.3% (inactive); in experiment [6] (setting [9]), 79.2%; in experiment [6] (setting [10]), 81.3%. Further, the Her2 level in experiment [2] was 71% (inactive). The differential viability (reversal) in experiment [6] (H69AR cells + 2 uM doxorubicin) is 2.12% (inactive). For the same compound, the values for the inhibition in experiment [7] and in experiment [8] were -3.33% (inactive) and 0% (inactive), respectively.
In the case of `O=C1CC(c2ccccc2)n2nc(NC(=O)c3ccccn3)nc2N1` (stereo not given), the viability in experiment [1] was 104%; in experiment [3], 104% (inactive); in experiment [4], 84.3% (inactive); in experiment [5], 66.2% (inactive); in experiment [6] (setting [9]) it was 84.9%; in experiment [6] (setting [10]), 66.2%. Also, the Her2 level in experiment [2] was 78% (inactive). The differential viability (reversal) in experiment [6] (H69AR cells + 2 uM doxorubicin) was -18.7% (inactive). Moreover, the inhibition in experiment [7] is -4.59% (inactive); in experiment [8], 4.6% (inactive).
For the compound `CCOc1cccc(-c2nnc3sc(COc4ccc(OC)cc4)nn23)c1`, the viability was 72.5% in experiment [1]; 72.5% (inactive) in experiment [3]; 68.3% (inactive) in experiment [4]; 85.5% (inactive) in experiment [5]; 86.9% in experiment [6] (setting [9]); 85.5% in experiment [6] (setting [10]). Moreover, the Her2 level in experiment [2] was 102% (inactive). Further, in experiment [6] (H69AR cells + 2 uM doxorubicin), the differential viability (reversal) was -1.33% (inactive). Also, the results for the inhibition in experiment [7] and in experiment [8] were -1.95% (inactive) and -6.39% (inactive), respectively.
As for `FC(F)Sc1nnc(-c2cccs2)n1-c1ccccc1`, the viability in experiment [1] is 101%; in experiment [3], 101% (inactive); in experiment [4] it was 93.6% (inactive); in experiment [5] it was 98% (inactive); in experiment [6] (setting [9]), 87.9%; in experiment [6] (setting [10]), 98%. Also, in experiment [2], the Her2 level is 92% (inactive). For the same compound, the differential viability (reversal) in experiment [6] (H69AR cells + 2 uM doxorubicin) is 10.1% (inactive). The inhibition in experiment [7] was -7.33% (inactive); in experiment [8], 2.74% (inactive).
With `CCOC(=O)N1CCN(S(=O)(=O)c2cc(C)c(C)cc2C)CC1`, the viability in experiment [1] is 96.5%; in experiment [3], 96.5% (inactive); in experiment [4], 104% (inactive); in experiment [5] it was 95.3% (inactive); in experiment [6] (setting [9]), 89.3%; in experiment [6] (setting [10]) it was 95.3%. Also, the Her2 level in experiment [2] was 87% (inactive). In addition, the differential viability (reversal) in experiment [6] (H69AR cells + 2 uM doxorubicin) was 6.04% (inactive). Also, the inhibition in experiment [7] was -4.34% (inactive); in experiment [8], 2.22% (inactive).
Take `c1ccc(Cn2nnnc2CN2CCN(c3ncccn3)CC2)cc1`: the viability is 99% in experiment [1]; 99% (inactive) in experiment [3]; 92.1% (inactive) in experiment [4]; 100% (inactive) in experiment [5]; 101% in experiment [6] (setting [9]); 100% in experiment [6] (setting [10]). In addition, in experiment [2], the Her2 level is 97.5% (inactive). In experiment [6] (H69AR cells + 2 uM doxorubicin), the differential viability (reversal) was -0.765% (inactive). The inhibition in experiment [7] was -3.47% (inactive); in experiment [8], 0.98% (inactive).
As for `O=C(COC(=O)C1CC1)c1c[nH]c2ccccc12`, the viability in experiment [1] was 93.5%; in experiment [3], 93.5% (inactive); in experiment [4], 105% (inactive); in experiment [5] it was 115% (inactive); in experiment [6] (setting [9]), 100%; in experiment [6] (setting [10]) it was 115%. Further, the Her2 level in experiment [2] is 107% (inactive). Also, the differential viability (reversal) in experiment [6] (H69AR cells + 2 uM doxorubicin) is 14.9% (inactive). In addition, the values for the inhibition in experiment [7] and in experiment [8] were 3.24% (inactive) and -11.3% (inactive), respectively.
With `O=C(CCN1C(=O)COc2ccccc21)NCCN1CCN(c2cccc(Cl)c2)CC1`, the viability in experiment [1] is 94.5%; in experiment [3] it was 94.5% (inactive); in experiment [4] it was 90.9% (inactive); in experiment [5] it was 83.8% (inactive); in experiment [6] (setting [9]), 95.1%; in experiment [6] (setting [10]), 83.8%. For the same compound, in experiment [2], the Her2 level is 84% (inactive). For the same compound, the differential viability (reversal) in experiment [6] (H69AR cells + 2 uM doxorubicin) was -11.3% (inactive). In addition, the inhibition in experiment [7] was -1.04% (inactive); in experiment [8], -3.33% (inactive).
On to `CC(C)N(C=O)C1(C(=O)NC2CCCCC2)CCCCC1`, for which the viability was 100% in experiment [1]; 100% (inactive) in experiment [3]; 97.9% (inactive) in experiment [4]; 112% (inactive) in experiment [5]; 97.9% in experiment [6] (setting [9]); 112% in experiment [6] (setting [10]). Further, the Her2 level in experiment [2] was 106% (inactive). Moreover, in experiment [6] (H69AR cells + 2 uM doxorubicin), the differential viability (reversal) is 13.7% (inactive). Besides, the inhibition in experiment [7] is -0.53% (inactive); in experiment [8], -6.61% (inactive).
On to `NC(=O)C(Cc1ccccc1)NS(=O)(=O)c1ccc(N2CCCC2=O)cc1` (stereo not given), for which the viability in experiment [1] was 90.5%; in experiment [3], 90.5% (inactive); in experiment [4] it was 108% (inactive); in experiment [5] it was 101% (inactive); in experiment [6] (setting [9]), 90%; in experiment [6] (setting [10]), 101%. The Her2 level in experiment [2] is 92% (inactive). The differential viability (reversal) in experiment [6] (H69AR cells + 2 uM doxorubicin) was 10.9% (inactive). In addition, the values for the inhibition in experiment [7] and in experiment [8] were -3.87% (inactive) and 1.48% (inactive), respectively.
